PglD DTNB – C. jejuni PglD acetyltransferase inhibitors, primary screen, biochemical, DTNB colorimetric, single point; UDP-N-acetylbacillosamine N-acetyltransferase PglD (Campylobacter jejuni); purified PglD enzyme, DTNB colorimetric CoA detection; inhibition, % at 12.5 µM; 360,000 compounds, 0.098% hits; in the data active = inhibition above about 16%, passing the limit was not always enough
ERp5 block – inhibitors of ERp5-driven insulin aggregation, primary screen, biochemical, turbidity, absorbance 650 nm, single point. Protein disulfide-isomerase A6 (Homo sapiens), Q15084. 90 min. inhibition, % at 9.99 µM. 350,000 compounds, 0.05% hits;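 active = mean replicate inhibition above about 25%, with every replicate also reaching it, limit read from the data, passing the limit was not always enough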
IMP-1 inhibitor – IMP-1 metallo-beta-lactamase inhibitors, primary screen, biochemical, epi-absorbance readout, Pseudomonas aeruginosa enzyme; 290,000 compounds, 0.45% hits; metallo-beta-lactamase IMP-1 (Pseudomonas aeruginosa); inhibition, % at 5.6 µM; purified IMP-1, nitrocefin hydrolysis, epi-absorbance fluorescence; AID 1556, 2009;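 active = inhibition above the mean plus 3 SD of all compounds in the same screening run, cut at about 4.5% in these data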;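 also: 0% = IMP-1 with DMSO and 100% = DMSO wells lacking enzyme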
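Test system: recombinant IMP-1 enzyme, purified / Medium: HEPES buffer pH 7.1 with ZnSO4 and Brij 35 / Doses: single dose, 5.6 µM / Times: 25 °C, 15 min preincubation, 25 min reaction / Detection: Epi-absorbance via hydrolysed-nitrocefin quenching of white-plate fluorescence, 480/530 nm, EDTA stop / Evaluation: percent inhibition from optical density relative to buffer-blank wells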
VIM-2 inhibitor – VIM-2 metallo-beta-lactamase inhibitors, primary screen, biochemical, epi-absorbance readout, Pseudomonas aeruginosa enzyme. inhibition, % at 5.6 µM. purified VIM-2, nitrocefin hydrolysis, epi-absorbance fluorescence. 290,000 compounds, 0.89% hits. AID 1527, 2009;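 active = inhibition above the mean of all tested compounds plus 3 SD, cutoff set per screening run, cut at about 7.5% in these data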;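 also: red hydrolysis product quenches plate fluorescence so inhibitors raise well fluorescence; 0% = enzyme with DMSO and 100% = DMSO without enzyme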
PvdQ inh – P. aeruginosa PvdQ acylase inhibitors, primary screen, biochemical, fluorescence, plate reader and imaging, single point | PvdQ acylase [Pseudomonas aeruginosa LESB58] | inhibition, % at 10 µM | 340,000 compounds, 0.063% hits | purified PvdQ acylase | AID 488965, 2010; in the data active = inhibition above about 30%, passing the limit was not always enough;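 also: 0% = vehicle neutral wells and 100% = reference inhibitor wells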
PDI turbidity – inhibitors of human PDI, primary screen, biochemical, turbidity, single point, plate reader; Protein disulfide-isomerase (Homo sapiens), P07237; PDI insulin aggregation turbidity, A650, 90 min; inhibition, % at 10 µM; 350,000 compounds, 0.052% hits;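 active = mean inhibition across replicates of 30% or more, whatever share of single replicates reach that level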
Target sequence (P07237 whole entry, looked up): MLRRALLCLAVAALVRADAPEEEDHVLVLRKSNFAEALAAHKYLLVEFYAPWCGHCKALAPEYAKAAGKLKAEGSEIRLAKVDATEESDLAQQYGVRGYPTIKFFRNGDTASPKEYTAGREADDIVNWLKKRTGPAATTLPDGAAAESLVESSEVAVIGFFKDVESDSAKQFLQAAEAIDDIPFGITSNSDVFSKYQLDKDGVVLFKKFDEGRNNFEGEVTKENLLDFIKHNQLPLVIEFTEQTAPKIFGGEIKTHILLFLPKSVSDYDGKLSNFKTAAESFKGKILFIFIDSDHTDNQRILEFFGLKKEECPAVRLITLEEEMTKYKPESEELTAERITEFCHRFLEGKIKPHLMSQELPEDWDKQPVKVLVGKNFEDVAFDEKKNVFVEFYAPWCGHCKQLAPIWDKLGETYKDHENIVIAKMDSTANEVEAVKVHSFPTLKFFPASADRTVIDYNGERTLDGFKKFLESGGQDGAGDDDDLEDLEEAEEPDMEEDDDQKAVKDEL
* hit, by the source's call; · = not tested or not shown. A selection: hits, their analogues and other compounds. The true share with any hit is near 1%.

SMILES	PglD DTNB	ERp5 block	IMP-1 inhibitor	VIM-2 inhibitor	PvdQ inh	PDI turbidity
O=C1N=c2ccccc2=C1c1sc(Nc2ccc(O)cc2)nc1O	·	0	5.1*	-4	-17	21
O=[N+]([O-])c1cc([N+](=O)[O-])c(Oc2c(Cl)cccc2Cl)cc1NN1CCCCC1	1	9	4.8*	2	-11	0
O=C(Cc1ccncc1)N1C[C@@H]2N[C@H](C1)C2c1ccc(-c2ccncc2)cc1 (stereo partly specified)	·	1	·	·	·	·
Cc1ccc(Nc2nnc(SCc3cc(=O)n4ccsc4n3)s2)c(C)c1	5	·	3	-1	2	-5
COc1ccc2cc(C)c3nnc(SCc4cccnc4)n3c2c1	·	-5	-2	8.9*	4	2
COc1ccccc1-c1nc(C#N)c(N2CCN(C(=O)c3ccco3)CC2)o1	-1	-4	-3	2	-18	-2
CN(C)/C=N/NC(=O)c1ccccc1	-7	7	-3	-1	-5	11
Cc1c(OC(C)C(=O)NCCCN2CCCC2=O)ccc2c3c(c(=O)oc12)CCCC3 (stereo unspecified)	·	2	0	10*	-9	-3
NCCNC(=O)c1c(O)c2cccc3c2n(c1=O)CCC3	-2	6	0	12*	-2	-1
O=c1c2[nH]c3ccc(F)cc3c2ncn1CCCn1ccnc1	1	·	0	8.0*	-14	-15
CCc1nc(NCCCN2CCOCC2)c2oc3ccccc3c2n1	0	·	-3	11*	-4	3
CCOC(=O)c1oc2ccc(Br)cc2c1NC(=O)CN1CCN(C)CC1	-4	·	4	9.8*	-14	-1
C[C@@H]1CN([C@H](C)CO)C(=O)Cc2cc(NC(=O)C3CCCCC3)ccc2O[C@@H]1CN(C)C(=O)Nc1ccc(F)cc1	0	-1	·	·	·	·
Cc1cc(=O)oc2c(C)c(OCC(=O)NCCCN3CCOCC3)ccc12	-1	-2	-1	7.8*	-2	15
COc1cccc2sc3ccc(NCc4ccc5c(c4)OCO5)cc3c(=O)c12	-3	-5	-2	9.2*	1	16
O=C(Cc1cccnc1)N1CC(=O)N2[C@H](CO)[C@H](c3ccc(/C=C/c4ccccc4)cc3)[C@@H]2C1	·	2	·	·	·	·
Cn1c(=O)c(C(N)=S)cn(-c2ccccc2)c1=O	9	-2	0	3	-9	-4
Cn1c(=O)c2sccc2n2c(CCCC(=O)NC3CCN(Cc4ccccc4)CC3)nnc12	-2	-4	0	10*	-9	6
c1ccc2c(Nc3ccc(N4CCOCC4)cc3)nc(N3CCOCC3)nc2c1	-7	2	-2	9.4*	-2	-8
Cc1cc(N2CCN(c3nc4ccccc4s3)CC2)n2ncnc2n1	-1	·	-1	8.2*	4	-2
CCc1cc(=O)oc2cc(OC(C)C(=O)NCCCn3ccnc3)ccc12 (stereo unspecified)	-2	3	-1	0	-15	-11
CCCCN(C)CCNC(=O)c1cc2c(-c3cccc(OC)c3)nn(C)c2s1	5	3	-3	10*	-10	-5
COC(=O)c1cc(OC)c(OC)cc1NC(=O)c1ccco1	-1	·	-3	8.9*	-13	2
CCc1cc(OCCCCNCc2ccccc2)ccc1Cl	-8	·	-2	0	-9	54*
c1ccc(CNc2nc(-c3cccnc3)nc3ccccc23)cc1	-5	0	-4	-2	26	8
SMILES	PglD DTNB	ERp5 block	IMP-1 inhibitor	VIM-2 inhibitor	PvdQ inh	PDI turbidity
Cc1ccc2cc(C)c3nnc(SCC(=O)NCc4ccco4)n3c2c1	-7	-3	-5	7	-3	-3
CCOc1ccc(C(C)=O)cc1Cn1nc(C(=O)O)c2ccccc2c1=O	-2	·	-3	9.8*	5	-9
CC(C)Sc1nnc([C@H](Cc2c[nH]c3ccccc23)NC(=O)OC(C)(C)C)o1	2	·	-6	-2	-13	44*
O=[N+]([O-])c1ccc(N2CCCC2)nc1	-12	-1	-1	-2	39*	-14
Cc1noc(C)c1NC(=O)N(C)C[C@@H]1Oc2ccc(NC(=O)c3ccncc3)cc2C(=O)N([C@@H](C)CO)C[C@@H]1C	0	-5	·	·	·	·
CC(=O)c1ccc(NC(=O)c2cccc(NC(=O)c3ccccc3)c2)cc1	10	-1	7.2*	-1	-10	5
COCC#Cc1cnc2c(c1)C(=O)N([C@H](C)CO)C[C@@H](C)[C@H](CN(C)C)O2	0	-2	·	·	·	·
O=C(O)C(c1ccccc1)N1C(=O)/C(=C\c2ccc(-c3ccccc3Cl)o2)SC1=S (stereo unspecified)	-2	1	9.4*	0	18	-2
CN1C(=O)c2cc(NC(=O)c3ccccc3)ccc2OC[C@H]2O[C@@H](CC(=O)NC3CCCC3)CC[C@@H]21	-1	1	·	·	·	·
C[C@@H]1CN([C@H](C)CO)C(=O)c2cccc(NC(=O)C3CC3)c2O[C@@H]1CN(C)Cc1ccc(C(=O)O)cc1	5	-2	·	·	·	·
O=C(Cn1c(=O)c2cccn2c2ccccc21)NCCc1ccc(Cl)cc1	1	-1	13*	3	-7	5
C[C@H](CO)N1C[C@H](C)[C@H](CN(C)C(=O)CN(C)C)Oc2cc(-c3ccc(C#N)cc3)ccc2S1(=O)=O	0	0	·	·	·	·
Clc1ccc(-c2nn3c(-c4ccccc4)nnc3s2)cc1	-1	·	-2	-3	-16	4
CCS(=O)(=O)N1CCC2(CC1)CN(CC1CCOCC1)[C@H](CO)c1c2c2ccc(OC)cc2n1C	·	9	·	·	·	·
O=C(C[C@@H]1CC[C@@H]2[C@H](COC[C@@H](O)CN2S(=O)(=O)c2ccccc2)O1)NCCN1CCCC1	·	43*	·	·	·	·
COc1cccc(C(=O)Nc2ccc3c(c2)OC[C@@H](C)N(C(C)=O)C[C@@H](C)[C@H](OC)CN(C)C3=O)c1	1	3	·	·	·	·
CCOC(=O)CCCn1ncn2c(cc3occc32)c1=O	-3	·	-3	-3	33*	5
C[C@H](CO)N1C[C@H](C)[C@@H](CN(C)C(=O)NC2CCCC2)Oc2ncc(Br)cc2C1=O	-1	6	·	·	·	·
N#CC(c1ccc(Cl)nn1)c1c(F)cccc1Cl (stereo unspecified)	·	-12	-2	-2	66*	11
N#CCc1nnc2n1-c1ccccc1CCC2	-6	·	12*	-2	-7	4
O=C(OCC(=O)N1CCN(C(=O)c2ccco2)CC1)c1cc(-c2ccccc2)nc2ccccc12	-2	·	0	11*	-14	5
Oc1ccccc1OCCOc1ccccc1OCCOc1ccccc1O	-1	1	-2	0	-6	-2

Compound activity as filed in PubChem BioAssay.
